tolC growth inh = E. coli tolC mutant growth inhibition. 65,000 compounds, 2.2% hits. AID 573. E. coli BW25113 tolC mutant growth, OD615. growth inhibition, % at 10 µM (by protocol);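 active means growth inhibition at or above a cutoff equal to the mean over every tested compound plus 3 SD, cut at about 60% in these data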;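 further: growth measured after 20 h incubation at 37 °C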
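Material: E. coli BW25113 ΔtolC::kan, tolC deletion mutant strain. Measure: percent growth inhibition. Schedule: 37 °C, 20 h exposure. Doses: single-point testing at 10 µM. Signal: A615 absorbance measurement. Buffer or medium: kanamycin-containing LB broth (50 µg/mL).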
PostGolgi yeast = growth inhibition of a yeast mutant, post-Golgi transport screen; 98,000 compounds, 0.9% hits; post-Golgi transport phenotypic cell assay; inhibition, % at 10 µM;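 further: yeast cells grown in 1536-well plates; yeast grown about 18 h at 30C before absorbance read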
EphB4 antag = antagonists of human EphB4-ephrin-B2 interaction; EphB4 LBD / TNYL-RAW-Alexa532 peptide, fluorescence polarization; inhibition, % at 7 µM; 97,000 compounds, 0.15% hits; AID 720;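 active means inhibition above the screen-wide mean inhibition plus 3 SD, cut at about 15% in these data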
Ecoli WT expand = E. coli BW25113 growth inhibition, expanded screen; 98,000 compounds, 0.15% hits; growth inhibition, % at 100 µM; AID 710; OD600 absorbance;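 active means growth inhibition above about 50% at one test dose, limit read from the data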;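 further: growth measured after 20 h incubation at 37 °C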
PostGolgi ctrl = growth of the yeast control strain, post-Golgi counter-screen; efflux-deficient yeast background strain, growth absorbance A615, 16 h; inhibition, % at 10 µM; 98,000 compounds, 5% hits; AID 738
Large screens that a line does not name were inactive. In the library only some 6% were active in any assay of this set; here they are far more common. Unless noted, no stated cut-off is given here; in the data, active means inhibition above about 30%; inactive means the rest.

O=C(CSc1nc2ccccc2[nH]1)Nc1ccccc1N1CCOCC1	none
COc1ccc(NC(=O)c2cc3c(=O)n(C)c4ccccc4c3n2C)cc1OC	tolC growth inh 75.2
Cc1cc(C)nc(NC(=O)/C=C/c2ccc(Cl)cc2Cl)c1	PostGolgi ctrl 57 (no result: tolC growth inh)
COc1ccc(NC(=O)/C(Cl)=C(/Cl)S(=O)(=O)Cc2ccc(C)cc2)cn1	PostGolgi yeast 96.8, PostGolgi ctrl 84.3 (no result: tolC growth inh)
O=C(CC(=O)c1cc(Cl)ccc1O)c1ccccc1	tolC growth inh 97, PostGolgi yeast 90, PostGolgi ctrl 42
O=C(Nc1cccnc1)c1ccc(COc2ccccc2Cl)o1	none (no result: tolC growth inh)
CCCNC(=O)c1ccccc1NC(=O)c1ccccc1N(C)S(=O)(=O)c1ccc(C)cc1	none (no result: tolC growth inh, PostGolgi yeast, Ecoli WT expand, PostGolgi ctrl)
OCCN1CCN(Cc2cccc(Oc3ccc(Cl)cc3)c2)CC1	PostGolgi ctrl 43.7
COc1ccc(NC(=O)c2cccs2)cc1O	none
O=c1c2ccccc2nc(SCc2cn3ccsc3n2)n1-c1ccc(F)cc1	PostGolgi ctrl 52
Cn1c(C(=O)NCCN2CCc3ccccc3C2)cc2c(=O)n(C)c3ccccc3c21	PostGolgi ctrl 34.1
Cn1c(-c2ccccc2)cc2c3no[n+]([O-])c3ccc21	tolC growth inh 95, PostGolgi yeast 74, PostGolgi ctrl 94
Cc1ccc(-c2nnc3sc(-c4ccncc4)nn23)cc1	none
Cc1ccc(NC2=CC(=O)CC(C)(C)C2)c(N)c1	PostGolgi ctrl 38
Cc1cccc(-c2noc(CN(C(=O)CCc3ccccc3)C(C)C)n2)c1	tolC growth inh 76
Cc1csc(NC(=O)Nc2cccc(Cl)c2)n1	none
Cc1onc(-c2ccccc2Cl)c1C(=O)Nc1sc2c(c1C(N)=O)CCC(C)C2 (centres undefined)	none (no result: tolC growth inh, PostGolgi yeast, Ecoli WT expand, PostGolgi ctrl)
O=C1NC(=S)N/C1=C/c1cc([N+](=O)[O-])ccc1O	none (no result: tolC growth inh)
Cc1nnc(N2CCN(C)CC2)c2nn(-c3ccc(Cl)cc3)c(C)c12	none (no result: tolC growth inh, PostGolgi yeast, Ecoli WT expand, PostGolgi ctrl)
COc1ccc(CCNc2oc(COc3ccc(F)cc3)nc2C#N)cc1	tolC growth inh 96
COc1cc(/C=N/NC(=O)C2c3ccccc3Oc3ccccc32)ccc1O	none (no result: tolC growth inh)
CCOc1ccc(CC(=O)N2CCN(c3ccc(N4CCOCC4)nn3)CC2)cc1OCC	none (no result: EphB4 antag)
Cn1c(=O)c2c(nc(OCc3cccnc3)n2Cc2c(F)cccc2Cl)n(C)c1=O	PostGolgi ctrl 30
O=[N+]([O-])c1ccc(N/N=C\c2cccn2-c2ccccc2)nc1	PostGolgi ctrl 39.9 (no result: tolC growth inh)
CCN1N=C(c2ccccc2)Cn2c1nc1ccccc12	PostGolgi ctrl 30.4 (no result: tolC growth inh)
CCCC(c1nnnn1CCc1ccccc1)N1CCC(C(N)=O)CC1 (centres undefined)	none (no result: tolC growth inh, PostGolgi yeast, Ecoli WT expand, PostGolgi ctrl)
N#Cc1cn(CCOc2ccc(F)cc2)c2ccccc12	none (no result: tolC growth inh, PostGolgi yeast, Ecoli WT expand, PostGolgi ctrl)
Cc1c(C#N)c2ccccc2n1CCOc1ccccc1F	PostGolgi ctrl 67
Cc1ccc(COn2c(-c3ccc(Cl)cc3Cl)nc3ncccc32)cc1	PostGolgi ctrl 64 (no result: tolC growth inh)
O=C(Cc1ccc(Cl)cc1)NCCCn1ccnc1	none (no result: tolC growth inh)
Cc1ccc(/C=C/C2=NN(Cc3ccc(Cl)c(Cl)c3)C(=O)CC2)cc1	PostGolgi ctrl 44 (no result: tolC growth inh)
Cc1ccc(Oc2nccc(-c3ccc(Cl)cc3)n2)cc1	none (no result: tolC growth inh)
O=S(=O)(CCSc1nc2ccccc2s1)c1nc2ccccc2s1	PostGolgi ctrl 89.5 (no result: tolC growth inh)
C=CCc1ccccc1OCC(O)CN1CCN(c2ccccc2F)CC1 (centres undefined)	none
COc1cc(S(=O)(=O)N2CCOCC2)ccc1NC(=O)COC(=O)CC12CC3CC(CC(C3)C1)C2	none (no result: tolC growth inh)
CCOC(=O)c1cc2sc(C)cc2n1C(C)C(=O)OCC (centres undefined)	tolC growth inh 62
COc1ccc(-c2c(C)nn(Cc3ccccc3)c2N)cc1	PostGolgi ctrl 42 (no result: tolC growth inh)
Cc1ccc(NC(=O)c2c(Cl)n(C)c3ccccc23)cc1	none (no result: tolC growth inh)
Cc1cc2nc(-c3cccnc3SCC(=O)NCc3ccco3)[nH]c2cc1C	none
CSc1nc(-c2ccccc2O)nc(-c2ccccc2O)n1	none (no result: PostGolgi yeast, EphB4 antag, Ecoli WT expand, PostGolgi ctrl)
O=C(NC(Cc1c[nH]c2ccccc12)C(=O)O)c1ccco1 (centres undefined)	PostGolgi ctrl 30 (no result: tolC growth inh)

Bioassay records as filed in PubChem BioAssay.
